Assay results pooled from the literature.
Each line is one published result; the experiments were not run side by side.
Target: Serine/threonine-protein kinase Nek2 (NEK2, Homo sapiens, UniProt P51955)
One construct used (P51955 1-445): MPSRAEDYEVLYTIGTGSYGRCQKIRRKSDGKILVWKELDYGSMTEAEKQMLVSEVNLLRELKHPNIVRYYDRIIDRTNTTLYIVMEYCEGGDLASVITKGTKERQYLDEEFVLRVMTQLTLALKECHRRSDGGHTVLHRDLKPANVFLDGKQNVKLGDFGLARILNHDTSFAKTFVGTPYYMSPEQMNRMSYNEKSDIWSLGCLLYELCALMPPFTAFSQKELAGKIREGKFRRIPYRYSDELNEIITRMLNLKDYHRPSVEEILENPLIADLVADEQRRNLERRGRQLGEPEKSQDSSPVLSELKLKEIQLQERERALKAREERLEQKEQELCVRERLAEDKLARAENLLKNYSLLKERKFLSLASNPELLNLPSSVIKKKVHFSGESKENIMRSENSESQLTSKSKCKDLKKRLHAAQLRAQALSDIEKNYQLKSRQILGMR

`CNC(=O)[C@@H]1CC[C@@H](n2c(-c3ccc4cnccc4c3)nc3ccc(C(=O)NCc4cccc(C(N)=O)c4)cc32)C1` has a remaining binding of 97% (binding; competition with immobilised ligand; 1 µM).
For `O=C(c1ccc(Nc2nccc(-c3cc4ccccc4s3)n2)cc1)N1CCC(N2CCCC2)CC1`, the remaining binding was 95% (binding; competition with immobilised ligand; 1 µM).
For `c1cncc(-c2cccc(Nc3nccc(NC4CCCCC4)n3)c2)c1`, the remaining binding was 97% (binding; competition with immobilised ligand; 10 µM).
With `O=C(Nc1c[nH]nc1C(=O)NC1CCNCC1)c1cc(F)cc(F)c1` the remaining binding was 93% (binding; competition with immobilised ligand; 1 µM).
With `COCCOc1nc(-c2ccc(Cl)nc2)nc2c1CN(C(=O)c1ncn3ccccc13)CC2` the remaining binding was 100% (cell-free assay; competition with immobilised ligand; 0.1 µM).
The remaining binding of `C[C@H]1CCN(c2nccc(-c3cnn4ncccc34)n2)C1` is reported as 90% (binding; 1 µM).
`C[C@H](c1ccnc(Nc2nc3ccc(-c4cc(N(C)C)ncn4)cc3[nH]2)c1)N1CCN(C(=O)CC(F)(F)F)CC1` has a remaining binding of 100% (cell-free assay; competition with immobilised ligand; 0.1 µM).
For `COc1cnc(Nc2cccc(S(N)(=O)=O)c2)nc1N1CCN(c2ccccc2)C(=O)C1`, the remaining binding was 98% (binding; competition with immobilised ligand; 1 µM).
With `COc1ccnn2ncc(-c3ccnc(N(C)C)n3)c12` the remaining binding was 92% (binding; 1 µM).
The remaining binding of `NS(=O)(=O)c1cc(NC(=O)C2(c3ccccc3Cl)CC2)ccc1Oc1cccc(Cl)c1` is reported as 86% (cell-free assay; competition with immobilised ligand; 1 µM).
`C=CC(=O)N1CCC(C(=O)NCC(=O)N2CCN(c3nc(-c4cnc(N)nc4C(F)F)nc(N4CCOCC4)n3)CC2)CC1` has a remaining binding of 95% (binding; competition with immobilised ligand; 1 µM).
`O=C(NCCCN1CCOCC1)c1ccc(Nc2ncc(Cl)c(-c3ccc(Cl)s3)n2)cc1` has a remaining binding of 75% (binding; competition with immobilised ligand; 1 µM).
`c1cnn2ncc(-c3ccnc(N4CCC45COC5)n3)c2c1` has a remaining binding of 95% (binding; 1 µM).
`O=C(N[C@H]1CCCCC/C=C\C2C[C@@]2(C(=O)O)NC(=O)[C@@H]2C[C@@H](Oc3ccncc3)CN2C1=O)OC1CCCC1` (some centres unmarked) gave a remaining binding of 94% (binding; competition with immobilised ligand; 1 µM).
For `CC1CCCN1c1nccc(-c2cnn3ncccc23)n1` (centres unmarked), the remaining binding was 100% (binding; 1 µM).
`O=C(c1ccc(Nc2ncc(Cl)c(-c3cc4ccccc4s3)n2)cc1)N1CCC(N2CCCC2)CC1` has a remaining binding of 83% (binding; competition with immobilised ligand; 1 µM).
`CN(C)c1nccc(-c2cnc3ncccn23)n1` gave a remaining binding of 93% (binding; 1 µM).
With `CC(=O)N1CCC(c2ccc(C(=O)NC(=N)N)cc2C(F)(F)F)CC1` the remaining binding was 100% (cell-free assay; competition with immobilised ligand; 1 µM).
`N[C@H]1CCN(c2nccc(-c3cnn4ncccc34)n2)C1` gave a remaining binding of 100% (binding; 1 µM).
For `O=C(NCCCC1CCCCC1)c1ccc(CNC(=O)c2cnn(-c3ccccc3)c2C(F)(F)F)cc1`, the remaining binding was 100% (cell-free assay; competition with immobilised ligand; 0.1 µM).
